Source: ChEMBL document CHEMBL1146368, “Development of selective inhibitors for anti-apoptotic Bcl-2 proteins from BHI-1” (Bioorg Med Chem, 2007)

Experiments:
Bcl-2-like protein 2 = target: T1, Bcl-2-like protein 2 (Homo sapiens, UniProt Q92843); test: Displacement of Flu-Bak peptide from recombinant antiapoptotic Bcl-w protein by fluorescence polarization assay
T1 sequence (Q92843 whole entry): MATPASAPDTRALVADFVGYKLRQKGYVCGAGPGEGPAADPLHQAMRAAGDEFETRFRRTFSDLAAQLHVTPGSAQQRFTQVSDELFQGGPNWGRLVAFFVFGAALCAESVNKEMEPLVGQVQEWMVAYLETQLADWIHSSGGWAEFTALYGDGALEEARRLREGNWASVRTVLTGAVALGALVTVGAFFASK
Summary of the method: (§1)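 Recombinant Ni-NTA-purified proteins from E. coli ER2566 (Bcl-2 lacking transmembrane domain). Oregon Green-labelled Bak BH3 peptide (50 nM in premix) is preincubated 1 h at 23 °C with protein for 60% complex (Bcl-2 1000 nM, Bcl-XL 880 nM, Bcl-w 1200 nM) in PBS pH 7.0 with 1 mM DTT. This is added to compound from 3-fold DMSO stocks (0.014–10 mM), incubated 1 h at 23 °C, and polarization read. Peptide-only background is subtracted. Ki is from the Wang equation; triplicates, run twice.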

[1] = Displacement of Flu-Bak peptide from recombinant antiapoptotic Bcl-XL protein by fluorescence polarization assay; parameters: species or system Homo sapiens; summary of the method: as §1
Homo sapiens [2] = species on record: Homo sapiens; test: Selectivity for recombinant Bcl2 protein over recombinant Bcl-w protein
[3] = target: Apoptosis regulator Bcl-2 (Homo sapiens, UniProt P10415); test: Displacement of Flu-Bak peptide from recombinant antiapoptotic Bcl2 protein by fluorescence polarization assay
Summary of the method: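 Recombinant Ni-NTA-purified proteins from E. coli ER2566 (Bcl-2 lacking transmembrane domain). This is added to compound from 3-fold DMSO stocks (0.014–10 mM), incubated 1 h at 23 °C, and polarization read. Peptide-only background is subtracted. Ki is from the Wang equation; triplicates, run twice.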

Homo sapiens [4] = species on record: Homo sapiens; test: Selectivity for recombinant Bcl-w protein over recombinant Bcl-XL protein
Homo sapiens [5] = species on record: Homo sapiens; test: Selectivity for recombinant Bcl2 protein over recombinant Bcl-XL protein
Homo sapiens [6] = species on record: Homo sapiens; test: Selectivity for recombinant Bcl-XL protein over recombinant Bcl-2 protein

Sequence of Apoptosis regulator Bcl-2 (P10415 whole entry, the tested form may be a part): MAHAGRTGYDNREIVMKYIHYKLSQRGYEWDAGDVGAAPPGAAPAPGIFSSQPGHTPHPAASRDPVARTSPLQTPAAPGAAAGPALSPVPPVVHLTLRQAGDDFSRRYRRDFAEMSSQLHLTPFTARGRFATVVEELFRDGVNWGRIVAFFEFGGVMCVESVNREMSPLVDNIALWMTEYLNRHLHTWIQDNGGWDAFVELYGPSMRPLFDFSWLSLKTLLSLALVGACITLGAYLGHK

Row | Compound | Ki (Bcl-2-like protein 2) [µM] | Ki [1] [µM] | Ratio Ki (Homo sapiens [2]) | Ki [3] [µM] | Ratio Ki (Homo sapiens [4]) | Ratio Ki (Homo sapiens [5]) | Ratio Ki (Homo sapiens [6])
1 | CC(C)C[C@@H](C(=O)O)N1C(=O)C(=C(c2ccccc2)c2ccccc2)SC1=S | 61.9 | 68.8 | 1.07 | 57.8 | – | – | –
2 | CCCC[C@H]1C(=O)O[C@H](C)[C@H](NC(=O)c2cccc(NC=O)c2O)C(=O)O[C@@H](C)[C@@H]1OC(=O)CC(C)C [ANTIMYCIN A3] | 127 | – | – | 124 | – | – | –
3 | C=CCOC(=O)[C@H](Cc1ccccc1)N1C(=O)C(=C(c2ccccc2)c2ccccc2)SC1=S | 116 | 176 | – | 260 | 1.52 | – | –
4 | CCC/C(=C1/SC(=S)N([C@@H](Cc2ccccc2)C(=O)O)C1=O)c1ccccc1 | 41.1 | 27.9 | – | 12 | – | 2.33 | –
5 | CC(C)C(C(=O)O)N1C(=O)/C(=C\c2ccc(Br)cc2)SC1=S (stereo unspecified) | 124 | 133 | 2.85 | 43.4 | – | – | –
6 | Cc1cc2c(C(C)C)c(O)c(O)c(C=O)c2c(O)c1-c1c(C)cc2c(C(C)C)c(O)c(O)c(C=O)c2c1O [GOSSYPOL] | 17.7 | 24.7 | – | – | – | – | –
7 | CSCC[C@@H](C(=O)O)N1C(=O)/C(=C/c2ccc(Br)cc2)SC1=S | 88 | 134 | 1.26 | 69.6 | – | – | –
8 | C=CCOC(=O)[C@H](Cc1ccccc1)N1C(=O)/C(=C/c2ccc(Br)cc2)SC1=S | 56.8 | 244 | – | > 1000 | 4.29 | – | –
9 | CCC/C(=C1/SC(=S)N([C@@H](CC(C)C)C(=O)O)C1=O)c1ccccc1 | 24.1 | 41.3 | 1.79 | 13.5 | – | – | –
10 | CC(C)C[C@@H](C(=O)O)N1C(=O)/C(=C/c2ccc(Br)cc2)SC1=S | 31.2 | 2.99 | – | 7.43 | – | – | 2.48
11 | CC(C)C[C@@H](C(=O)O)N1C(=O)/C(=C(\c2ccccc2)c2ccc(-c3ccccc3)cc2)SC1=S | 6.98 | 8.7 | 3.58 | 1.95 | – | – | –
12 | O=C(O)[C@H](Cc1c[nH]c2ccccc12)N1C(=O)/C(=C/c2ccc(Br)cc2)SC1=S | 54.2 | 32.8 | – | 2.85 | – | 11.5 | –
13 | C=CCOC(=O)[C@H](C)N1C(=O)/C(=C/c2ccc(Br)cc2)SC1=S | > 1000 | 268 | – | 192 | – | 1.4 | –
14 | COc1ccc2c(c[n+](C)c3c4cc5c(cc4ccc23)OCO5)c1OC [CHELERYTHRINE CHLORIDE] | 106 | 96 | – | 171 | – | – | –
15 | C[C@@H](C(=O)O)N1C(=O)/C(=C/c2ccc(Br)cc2)SC1=S | 243 | 374 | 2.11 | 115 | – | – | –
16 | O=C(O)CC[C@@H](C(=O)O)N1C(=O)/C(=C/c2ccc(Br)cc2)SC1=S | 610 | 848 | 1.91 | 320 | – | – | –
17 | C[C@@H](C(=O)N1CCOCC1)N1C(=O)/C(=C/c2ccc(Br)cc2)SC1=S | 146 | 228 | 2.01 | 70 | – | – | –
18 | O=C(O)[C@H](Cc1ccccc1)N1C(=O)/C(=C/c2ccc(Br)cc2)SC1=S | 21.5 | 5.35 | – | 14.2 | – | – | 2.65
19 | C/C(=C1/SC(=S)N([C@@H](CC(C)C)C(=O)O)C1=O)c1ccccc1 | 58.3 | 128 | 2.74 | 21.2 | – | – | –
